TRPC4 PAM: allosteric potentiators of mouse TRPC4 channel. Q9QUQ5. 0.42% of 310,000 active. HEK293 TRPC4beta/mu-opioid, DAMGO EC20, Fluo-4 Ca2+ flux; active compounds read high. B-score at 10 µM;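 active means B-score of calcium response area above 5 SD of library B-scores, with initial fluorescence ratio within 5 SD of library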;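 further: B-score of integrated fluorescence ratio over time as area under calcium response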
TRPC4 act: activators of mouse TRPC4 channel; Q9QUQ5; HEK293 TRPC4beta/mu-opioid, Fluo4 calcium fluorescence; active compounds read high; B-score at 10 µM; 0.49% of 310,000 active; AID 2237;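 active means B-score above 5 SD of library B-scores, and initial fluorescence ratio not above library mean plus 5 SD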;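 further: positive B-score marks a calcium rise read as TRPC4 activation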
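Incubation: 45 min room-temperature Fluo4 loading, 110 s read / System: HEK293 cells stably co-expressing mouse TRPC4beta and mu-opioid receptor / Signal: Fluo4 fluorescence, kinetic / Control set: buffer (low) and maximal DAMGO (high) / Measure: integrated baseline-normalised fluorescence ratio, converted to per-well B score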
TRPC6 act: activates the mouse TRPC6 cation channel; HEK293-TRPC6 membrane potential dye fluorescence; active compounds read high; B-score at 10 µM; 0.13% of 310,000 active; AID 2550;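 active means B-score of the integrated fluorescence ratio above library mean plus 3 SD, and starting fluorescence ratio within library mean plus 5 SD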;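 further: higher score means more depolarization so channel activation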
Target sequence (Q61143 whole entry, looked up): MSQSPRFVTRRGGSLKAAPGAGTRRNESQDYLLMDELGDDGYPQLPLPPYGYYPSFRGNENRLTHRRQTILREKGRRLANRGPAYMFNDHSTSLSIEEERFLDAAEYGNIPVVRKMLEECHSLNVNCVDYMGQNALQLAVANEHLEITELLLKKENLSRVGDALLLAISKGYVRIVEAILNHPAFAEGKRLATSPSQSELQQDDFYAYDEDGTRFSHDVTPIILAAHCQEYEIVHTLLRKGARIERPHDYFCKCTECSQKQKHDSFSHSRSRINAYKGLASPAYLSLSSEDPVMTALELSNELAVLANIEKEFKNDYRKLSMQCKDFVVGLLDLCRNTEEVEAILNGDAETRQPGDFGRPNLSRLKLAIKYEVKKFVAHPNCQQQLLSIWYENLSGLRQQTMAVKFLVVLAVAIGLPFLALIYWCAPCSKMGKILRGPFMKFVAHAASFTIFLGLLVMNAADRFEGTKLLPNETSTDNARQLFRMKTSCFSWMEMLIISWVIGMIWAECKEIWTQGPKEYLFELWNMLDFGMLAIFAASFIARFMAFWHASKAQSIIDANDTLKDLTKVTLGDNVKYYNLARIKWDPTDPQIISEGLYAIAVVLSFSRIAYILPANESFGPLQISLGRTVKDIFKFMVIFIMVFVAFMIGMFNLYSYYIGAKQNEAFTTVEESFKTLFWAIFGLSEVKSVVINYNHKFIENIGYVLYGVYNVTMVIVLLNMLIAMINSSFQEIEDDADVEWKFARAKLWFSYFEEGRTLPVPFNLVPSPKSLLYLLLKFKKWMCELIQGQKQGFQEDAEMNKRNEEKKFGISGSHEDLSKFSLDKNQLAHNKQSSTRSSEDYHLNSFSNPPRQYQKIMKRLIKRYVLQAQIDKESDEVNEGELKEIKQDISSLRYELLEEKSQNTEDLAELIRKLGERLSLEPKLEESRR
TRPC6 inhibitor: inhibitors of mouse TRPC6 channel | Q61143 | HEK293-TRPC6, membrane potential dye, ACh-evoked depolarization; active compounds read low | B-score at 10 µM | 1.1% of 310,000 active | AID 2553;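 active means B-score under library mean minus 3 SD, initial fluorescence not abnormally high, positive integrated signal ratio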;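 further: B-score derived from integrated fluorescence ratio over the kinetic read; more negative B-score means stronger inhibition of depolarization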
TRPC4 block: blocks the mouse TRPC4 cation channel; HEK293 TRPC4beta/mu-opioid, DAMGO-evoked Fluo4 calcium flux; active compounds read low; B-score at 10 µM; Q9QUQ5; 0.39% of 300,000 active;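 active means B-score over 3 SD under the library average, no early fluorescence shift, positive overall ratio signal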
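Assay system: TRPC4beta/mu-opioid receptor HEK293 cell line; compound dosing: single concentration per test compound; detection: Fluo4 Ca2+ flux fluorescence; evaluation: per-well B score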
TRPC4 spec 2: second selectivity test of TRPC6 inhibitors: effect on mouse TRPC4 | shares compounds with TRPC6 inhibitor | HEK293 TRPC4/MOR, membrane potential dye fluorescence; channel activated by saturating DAMGO dose | inhibition, % at 10 µM | 42% of 920 active;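 active means compounds whose fluorescence signal differed from control wells by over 3 SD, either direction, in both duplicate plates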
TRPC4 spec: tests whether TRPC6 inhibitors also affect mouse TRPC4; 61% of 920 active; shares compounds with TRPC6 inhibitor; activity change, negative = inhibition, % at 10 µM; HEK293 TRPC4/mu-opioid, membrane potential fluorescence;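 active means rise or fall in signal beyond 3 SD of buffer-only wells in both replicate plates, either sign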;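 further: integrated kinetic ratio of fluorescence range over baseline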
HEK293 MPD ctr 2-1: second counter-screen for TRPC6 inhibitors: parental HEK293 cells. shares compounds with TRPC6 inhibitor. parental HEK293 membrane potential dye fluorescence; maximal acetylcholine challenge after compound addition. signal change vs control, % at 10 µM. 31% of 920 active. AID 2779;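 active means membrane potential signal moving either way by over 3 SD of the maximum-effect control, in both duplicate plates, meaning non-specific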
HEK293 MPD ctr-1: parental HEK293 nonspecific activity of TRPC6 inhibitors | parental HEK293 membrane potential dye fluorescence | shares compounds with TRPC6 inhibitor | 60% of 920 active | membrane potential signal change, % at 10 µM;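 active means membrane potential signal shifting up or down by more than 3 SD of buffer-only wells, on both duplicate plates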
HEK293 MPD ctr-2: counter-screen for TRPC6 modulators: effect in parental HEK293 cells. shares compounds with TRPC6 inhibitor. membrane potential dye fluorescence. membrane potential signal change, % at 10 µM. 51% of 2,400 active;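 active means membrane potential signal moves up or down beyond 5 SD from buffer-only wells, on both duplicate plates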
HEK293 MPD ctr 2-2: second check of TRPC6 modulator effects in parental HEK293 cells | shares compounds with TRPC6 inhibitor | membrane potential dye fluorescence; after compound, maximal acetylcholine stimulation | inhibition, % at 10 µM | 14% of 2,400 active;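 active means membrane potential signal drops by more than 5 SD from the mean control signal, in both duplicate plates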;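 further: plate controls were acetylcholine ECmax control wells for no effect and buffer only wells for full effect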
TRPC4/MOR mod: tests whether TRPC6 modulators also affect mouse TRPC4 | percent change from control (negative = decrease, positive = increase), % at 10 µM | HEK293 TRPC4/mu-opioid, membrane potential fluorescence | 69% of 2,400 active | shares compounds with TRPC6 inhibitor | AID 488927;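 active means membrane potential signal moved up or down beyond 5 SD of buffer control wells, in both duplicate plates, actives on both sides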;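 further: plate controls were assay buffer wells for no effect and DAMGO maximal-effect wells for full effect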
TRPC4/MOR inh 2: mouse TRPC4 off-target activity of TRPC6 modulators, second screen; inhibition, % at 10 µM; 55% of 2,400 active; shares compounds with TRPC6 inhibitor; AID 488928; HEK293 TRPC4/mu-opioid, membrane potential dye fluorescence; stimulated with maximal-effect DAMGO;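 active means drop in membrane potential signal beyond 5 SD of the control wells in both duplicate plates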;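 further: TRPC4 counter screen for TRPC6 hits run under conditions tuned for TRPC6 not TRPC4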
TRPC6 block conf: mouse TRPC6 inhibitor confirmation | shares compounds with TRPC6 inhibitor | HEK293-TRPC6, membrane potential dye, ACh-evoked depolarization | inhibition, % at 10 µM | 43% of 3,300 active;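 active means fluorescence ratio falls more than 5 SD below the full-stimulation control mean, in both duplicate runs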;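 further: integrated fluorescence ratio of peak minus minimum over baseline after agonist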
TRPC6 act conf: confirmation of mouse TRPC6 activators. AID 488961. HEK293-TRPC6 membrane potential dye fluorescence, FDSS. 11% of 2,800 active. activation, % at 10 µM. shares compounds with TRPC6 inhibitor;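 active means ratio signal rise beyond 5 SD above unstimulated control wells' mean, seen in both duplicate runs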;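 further: plate controls were buffer EC0 wells for no effect and acetylcholine ECmax response for full effect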
An asterisk follows results filed as active; i = inactive; nt = not tested or not shown. An excerpt weighted towards active compounds, which were near 2.3% of everything screened.

SMILES	TRPC4 PAM	TRPC4 act	TRPC6 act	TRPC6 inhibitor	TRPC4 block	HEK293 MPD ctr-2	HEK293 MPD ctr 2-2	TRPC4/MOR mod	TRPC4/MOR inh 2	TRPC6 block conf	TRPC6 act conf	others
COc1ccc(NC(=S)NN2C(C)CCCC2C)cc1 (configuration not stated)	i	i	i	i	i	nt	nt	nt	nt	nt	nt
C[C@@H]1CC=C[C@H]2[C@H]1C(=O)N(Cc1ccccc1)[C@H]2c1cccc([N+](=O)[O-])c1	i	i	i	i	i	nt	nt	nt	nt	nt	nt
CC(C)C(O)(C#CCN1CCCCCC1)c1ccccc1 (configuration not stated)	i	i	i	-7.1*	i	nt	nt	nt	nt	61%*	nt	TRPC4 spec 2=i;TRPC4 spec=13%*;HEK293 MPD ctr 2-1=i;HEK293 MPD ctr-1=11%*
COc1ccc(OCC(=O)NC2CCCN(Cc3ccc(Cl)cc3)C2)cc1 (configuration not stated)	15*	i	i	-6.2*	i	116%*	i	24%*	i	50%*	nt
COCCNC(=S)N1CCN(S(C)(=O)=O)CC1	i	i	i	i	i	nt	nt	nt	nt	nt	nt
O=C(OCCN1CCCC1)C1(c2ccccc2)CCCC1	i	i	i	-8*	i	nt	nt	nt	nt	64%*	nt	TRPC4 spec 2=i;TRPC4 spec=9.8%*;HEK293 MPD ctr 2-1=16%*;HEK293 MPD ctr-1=13%*
Cn1c(=O)c2c(nc(N3CCOCC3)n2CC(=O)C23CC4CC(CC(C4)C2)C3)n(C)c1=O	i	i	i	i	i	nt	nt	nt	nt	nt	nt
Clc1ccc(C2Nc3cccc4cccc(c34)N2)cc1	i	i	i	i	i	nt	nt	nt	nt	nt	nt
CS(=O)(=O)N1CCN(c2ccc(Cl)cc2[N+](=O)[O-])CC1	i	i	i	i	i	nt	nt	nt	nt	nt	nt
COc1cc(/C=C2\SC(=O)N(CCN)C2=O)ccc1OS(=O)(=O)c1cc(C)ccc1C	i	i	i	-7.2*	i	nt	nt	nt	nt	i	i	TRPC4 spec 2=i;TRPC4 spec=i;HEK293 MPD ctr 2-1=i;HEK293 MPD ctr-1=i
O=C(Nc1cccc(S(=O)(=O)C(F)F)c1)c1ccc(Cl)c(S(=O)(=O)N2CCOCC2)c1	i	i	i	-6.1*	i	i	i	i	i	i	i
O=C(CCCN1C(=O)c2cccc3cccc(c23)C1=O)NC1CCS(=O)(=O)C1 (configuration not stated)	i	i	i	i	i	nt	nt	nt	nt	nt	nt
O=C(C[n+]1ccccc1)N1c2ccccc2Sc2ccccc21	i	i	i	-7.9*	i	i	82%*	i	i	82%*	i

Source: PubChem
